In ChEMBL document CHEMBL1155418, “Synthesis and structure-activity relationships of N3-pyridylpyrazinones as corticotropin-releasing factor-1 (CRF1) receptor antagonists” (Bioorg Med Chem Lett, 2010):

Experiments:
[1] = organism: Rattus norvegicus; assay: Metabolic stability in rat liver microsomes assessed as compound remaining after 10 mins
[2] = organism: Homo sapiens; assay: Metabolic stability in human liver microsomes assessed as compound remaining after 10 mins
[3] = target: T1, Corticotropin-releasing factor receptor 1 (Rattus norvegicus, UniProt P35353); assay: Displacement of [125I]Tyr-ovine-CRF from CRF1 receptor in rat frontal cortex homogenate by gamma counting; type: tissue-based
T1 sequence (P35353 whole entry): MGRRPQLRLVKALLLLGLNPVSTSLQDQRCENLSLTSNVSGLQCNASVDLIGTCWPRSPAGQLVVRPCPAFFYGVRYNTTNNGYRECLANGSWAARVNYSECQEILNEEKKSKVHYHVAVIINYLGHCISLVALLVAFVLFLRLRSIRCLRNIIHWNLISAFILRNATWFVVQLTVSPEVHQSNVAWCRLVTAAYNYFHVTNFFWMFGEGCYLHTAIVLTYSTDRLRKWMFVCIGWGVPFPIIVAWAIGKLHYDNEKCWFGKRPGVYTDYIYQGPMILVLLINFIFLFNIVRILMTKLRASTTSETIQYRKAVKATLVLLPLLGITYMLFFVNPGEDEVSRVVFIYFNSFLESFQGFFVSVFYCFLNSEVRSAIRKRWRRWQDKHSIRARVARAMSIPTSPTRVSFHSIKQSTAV

[4] = Dissociation constant, pKa at pH 2 to 11 by spectrophotometric titration method; type: physicochemical
Method in brief: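 pKa determined by a spectrophotometric titration method.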

## COC[C@@H](C1CC1)n1cc(Cl)nc(Nc2c(C)nc(OC)nc2OC)c1=O
[1]
  remaining at 10 min: 25%
[2]
  remaining at 10 min: 71%
[3]
  IC50: 31 nM

## Cc1cc(Nc2nc(Cl)cn([C@H](C)C3CC3)c2=O)c(C)nc1N1CCCC1
[1]
  remaining at 10 min: 26%
[2]
  remaining at 10 min: 57%
[3]
  IC50: 6.8 nM

## COc1ccc(Nc2nc(Cl)cn([C@H](C)C3CC3)c2=O)c(C(F)(F)F)n1
[4]
  pKa: < 2
[3]
  IC50: 1.6 nM

## COC[C@H](C1CC1)n1cc(Cl)nc(Nc2c(C)nc(OC)nc2OC)c1=O
[1]
  remaining at 10 min: 18%
[2]
  remaining at 10 min: 45%
[3]
  IC50: 90 nM

## COC[C@@H](C1CC1)n1cc(Cl)nc(Nc2ccc(OC(F)F)nc2C)c1=O
[3]
  IC50: 0.8 nM

## COc1ccc(Nc2nc(Cl)cn([C@H](C)C3CC3)c2=O)c(C)n1
[4]
  pKa: 3.2
[1]
  remaining at 10 min: 60%
[2]
  remaining at 10 min: 89%
[3]
  IC50: 11 nM

## COC[C@H](C1CC1)n1cc(Cl)nc(Nc2c(C)cc(OC(F)F)nc2C)c1=O
[3]
  IC50: 4.7 nM

## Cc1nc(OC(F)F)ccc1Nc1nc(Cl)cn([C@H](C)C2CC2)c1=O
[4]
  pKa: < 2
[3]
  IC50: 1.2 nM

## COc1nc(C)c(Nc2nc(Cl)cn([C@H](C)C3CC3)c2=O)cc1C
[4]
  pKa: 3.6
[1]
  remaining at 10 min: 55%
[2]
  remaining at 10 min: 77%

## Cc1cc(OC(F)F)nc(C)c1Nc1nc(Cl)cn([C@H](C)C2CC2)c1=O
[4]
  pKa: < 2
[1]
  remaining at 10 min: 84%
[2]
  remaining at 10 min: 89%
[3]
  IC50: 2.1 nM

## COC[C@H](C1CC1)n1cc(Cl)nc(Nc2ccc(OC(F)F)nc2C)c1=O
[3]
  IC50: 1.2 nM

## Cc1nc(C(F)(F)F)ccc1Nc1nc(Cl)cn([C@H](C)C2CC2)c1=O
[3]
  IC50: 720 nM

## COc1cc(C)c(Nc2nc(Cl)cn([C@H](C)C3CC3)c2=O)c(C)n1
[4]
  pKa: 3.8
[1]
  remaining at 10 min: 81%
[2]
  remaining at 10 min: 79%
[3]
  IC50: 12 nM

## CCOc1nc(C)c(Nc2nc(Cl)cn([C@H](C)C3CC3)c2=O)cc1C
[1]
  remaining at 10 min: 81%
[2]
  remaining at 10 min: 93%
[3]
  IC50: 2.7 nM

## COc1nc(C)nc(C#N)c1Nc1nc(Cl)cn([C@H](C)C2CC2)c1=O
[3]
  IC50: 140 nM

## CC[C@H](C)[C@H](NC(=O)[C@H](CC(=O)O)NC(=O)[C@H](CC(C)C)NC(=O)[C@H](CC(C)C)NC(=O)[C@H](CCCCN)NC(=O)[C@H](CCCN=C(N)N)NC(=O)[C@H](CC(N)=O)NC(=O)[C@H](CO)NC(=O)[C@H](Cc1cnc[nH]1)NC(=O)[C@H](C)NC(=O)[C@H](CCC(N)=O)NC(=O)[C@H](CCC(N)=O)NC(=O)[C@H](C)NC(=O)[C@H](CC(C)C)NC(=O)[C@H](CCC(N)=O)NC(=O)[C@H](CC(=O)O)NC(=O)[C@H](C)NC(=O)[C@H](CCCCN)NC(=O)[C@@H](NC(=O)[C@H](CCSC)NC(=O)[C@H](CCC(=O)O)NC(=O)[C@H](CC(C)C)NC(=O)[C@@H](NC(=O)[C@H](CCC(=O)O)NC(=O)[C@H](CCCN=C(N)N)NC(=O)[C@H](CC(C)C)NC(=O)[C@H](CC(C)C)NC(=O)[C@H](Cc1cnc[nH]1)NC(=O)[C@H](Cc1ccccc1)NC(=O)[C@@H](NC(=O)[C@H](CC(C)C)NC(=O)[C@H](CC(=O)O)NC(=O)[C@H](CC(C)C)NC(=O)[C@H](CO)NC(=O)[C@@H](NC(=O)[C@@H]1CCCN1C(=O)[C@@H]1CCCN1C(=O)[C@H](CCC(=O)O)NC(=O)[C@H](CCC(N)=O)NC(=O)[C@@H](N)CO)[C@@H](C)CC)[C@@H](C)O)C(C)C)[C@@H](C)O)C(=O)N[C@@H](C)C(N)=O
[3]
  IC50: 2.9 nM

## Cc1cc(Nc2nc(Cl)cn([C@H](C)C3CC3)c2=O)c(C)nc1OC(F)F
[4]
  pKa: < 2
[1]
  remaining at 10 min: 86%
[2]
  remaining at 10 min: 100%

## COc1nc(C(F)(F)F)c(Nc2nc(Cl)cn([C@H](C)C3CC3)c2=O)cc1C
[3]
  IC50: 1.2 nM

## Cc1cc(C)c(Nc2nc(Cl)cn([C@H](C)C3CC3)c2=O)c(C)n1
[4]
  pKa: 7.9
[1]
  remaining at 10 min: 76%
[2]
  remaining at 10 min: 87%
[3]
  IC50: 65 nM

## Cc1cc(Nc2nc(Cl)cn([C@H](C)C3CC3)c2=O)c(C)nc1N(C)C
[1]
  remaining at 10 min: 29%
[2]
  remaining at 10 min: 54%
[3]
  IC50: 0.68 nM

## COc1ccc(Nc2nc(Cl)cn([C@H](C)C3CC3)c2=O)c(OC)n1
[1]
  remaining at 10 min: 25%
[2]
  remaining at 10 min: 43%
[3]
  IC50: 17 nM

## COc1nc(C)c(Nc2nc(Cl)cn([C@H](C)C3CC3)c2=O)c(OC)n1
[1]
  remaining at 10 min: 81%
[2]
  remaining at 10 min: 86%
[3]
  IC50: 240 nM
